According to ChEMBL document CHEMBL1255303, “In vitro and in vivo antifungal activities of T-2307, a novel arylamidine” (2008):
Converted amounts (≈) assume the structure as drawn. The source made the active and inactive calls. The calls are words filed in the database; no cut-off is given here.

Key:
Nakaseomyces glabratus [1] = test: Antifungal activity against Candida glabrata ATCC 90030 after 48 hrs by broth microdilution method; type: functional; conditions: ATCC 90030, 48 h
Outline: (§1)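 CLSI M27-A2 (yeasts) / M38-A (moulds) broth microdilution in RPMI 1640 buffered to pH 7.0 with 0.165 M MOPS. Malassezia furfur got the same medium supplemented with glucose, bile salts, glycerol, glycerol monostearate and Tween 20. Final inoculum 0.65 × 10^3–2.5 × 10^3 CFU/ml for yeasts and 0.87 × 10^4–3.8 × 10^4 CFU/ml for filamentous fungi. Incubation at 35°C except M. racemosus and F. solani, which were held at 30°C.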

[2] = test system: Meyerozyma guilliermondii; test: Antifungal activity against Candida guilliermondii IFO 10279 after 48 hrs by broth microdilution method; type: functional; conditions: IFO 10279, 48 h; outline: as §1
Candida parapsilosis [3] = test: Antifungal activity against Candida parapsilosis NBRC 10219 after 48 hrs by broth microdilution method; type: functional; conditions: Lodderomyces parapsilosis, NBRC 10219, 48 h
Outline: (§2)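 CLSI M27-A2 (yeasts) or M38-A (A. fumigatus) broth microdilution in RPMI 1640 buffered to pH 7.0 with 0.165 M MOPS. Final inocula were 0.65–2.5 × 10^3 CFU/ml for yeasts and 0.87–3.8 × 10^4 CFU/ml for filamentous fungi. Incubation was at 35°C for about 48 h (72 h for C. neoformans). MIC was the lowest concentration giving a prominent (~50%) turbidity drop versus growth control; amphotericin B required complete inhibition.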

Candida tropicalis = test: Antifungal activity against Candida tropicalis IFO 1400 after 48 hrs by broth microdilution method; type: functional; conditions: IFO 1400, 48 h; outline: as §1
Cryptococcus neoformans [4] = test: Antifungal activity against Cryptococcus neoformans ATCC 90112 after 72 hrs by broth microdilution method; type: functional; conditions: ATCC 90112, 72 h; outline: as §2
Cryptococcus neoformans [5] = test: Antifungal activity against Cryptococcus neoformans TIMM 0354 after 72 hrs by broth microdilution method; type: functional; conditions: TIMM 0354, 72 h; outline: as §2
Aspergillus fumigatus [6] = test: Antifungal activity against Aspergillus fumigatus ATCC 16424 after 48 hrs by broth microdilution method; type: functional; conditions: ATCC 16424, 48 h; outline: as §2
Aspergillus niger = test: Antifungal activity against Aspergillus niger NBRC 33023 after 48 hrs by broth microdilution method; type: functional; conditions: NBRC 33023, 48 h; outline: as §1
Aspergillus terreus = test: Antifungal activity against Aspergillus terreus NBRC 33026 after 48 hrs by broth microdilution method; type: functional; conditions: NBRC 33026, 48 h; outline: as §1
Scedosporium boydii = test: Antifungal activity against Pseudallescheria boydii NBRC 32229 after 72 hrs by broth microdilution method; type: functional; conditions: NBRC 32229, 72 h; outline: as §1
Rhizopus arrhizus = test: Antifungal activity against Rhizopus oryzae NBRC 31005 after 24 hrs by broth microdilution method; type: functional; conditions: NBRC 31005, 24 h; outline: as §1
Lichtheimia corymbifera = test: Antifungal activity against Absidia corymbifera NBRC 4009 after 24 hrs by broth microdilution method; type: functional; conditions: NBRC 4009, 24 h; outline: as §1
Trichophyton rubrum = test: Antifungal activity against Trichophyton rubrum NBRC 5467 after 72 hrs by broth microdilution method; type: functional; conditions: NBRC 5467, 72 h; outline: as §1
Candida albicans [7] = test: Antifungal activity against Candida albicans ATCC 96901 after 47 hrs by broth microdilution method; type: functional; conditions: ATCC 96901, 47 h
Outline: (§3)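 Fluconazole-resistant or susceptible-dose-dependent ATCC C. albicans strains were tested by CLSI M27-A2 broth microdilution in RPMI 1640–0.165 M MOPS, pH 7.0, with a final inoculum of 1.1–1.5 × 10^3 CFU/ml at 35°C for about 47 h. MIC was the lowest concentration with a prominent (~50%) turbidity decrease relative to growth control; amphotericin B was read at complete inhibition.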

Candida albicans [8] = test: Antifungal activity against Candida albicans ATCC MYA-573 after 47 hrs by broth microdilution method; type: functional; conditions: ATCC MYA-573, 47 h; outline: as §3
Candida albicans [9] = test: Antifungal activity against Candida albicans ATCC MYA-574 after 47 hrs by broth microdilution method; type: functional; conditions: ATCC MYA-574, 47 h
Outline: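 Fluconazole-resistant or susceptible-dose-dependent C. albicans ATCC strains were tested by broth microdilution in RPMI 1640-MOPS. Inoculum was 1.1 × 10^3–1.5 × 10^3 CFU/ml, with incubation at 35°C for about 47 h. Yeast MIC was read as about 50% turbidity decrease relative to growth control, except amphotericin B, read at complete inhibition.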

Candida albicans [10] = test: Antifungal activity against Candida albicans ATCC MYA-575 after 47 hrs by broth microdilution method; type: functional; conditions: ATCC MYA-575, 47 h; outline: as §3
Candida albicans [11] = test: Antifungal activity against Candida albicans ATCC MYA-1003 after 47 hrs by broth microdilution method; type: functional; conditions: ATCC MYA-1003, 47 h; outline: as §3
Nakaseomyces glabratus [12] = test: Antifungal activity against Candida glabrata clinical isolates after 48 hrs by broth microdilution method; type: functional
Outline: (§4)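 Clinical isolates from Japanese hospitals or culture collections were tested by broth microdilution in RPMI 1640-MOPS. Inoculum was 0.57 × 10^3–2.5 × 10^3 CFU/ml for yeasts and 0.4 × 10^4–3.3 × 10^4 CFU/ml for filamentous fungi. Incubation was at 35°C for about 48 h, or 72 h where footnoted. Results were summarised as MIC range, MIC50 and MIC90.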

Candida parapsilosis [13] = test: Antifungal activity against Candida parapsilosis clinical isolates after 48 hrs by broth microdilution method; type: functional; conditions: Lodderomyces parapsilosis
Outline: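 Japanese hospital Candida isolates were tested by CLSI M27-A2 broth microdilution in RPMI 1640–MOPS, pH 7.0, with inocula of 0.57–2.5 × 10^3 CFU/ml at 35°C for about 48 h. Inocula came from 24-h potato dextrose agar cultures. MIC was the lowest concentration with about 50% turbidity reduction versus growth control (complete inhibition for amphotericin B). Range, MIC50 and MIC90 were reported.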

Cryptococcus neoformans [14] = test: Antifungal activity against Cryptococcus neoformans clinical isolates after 72 hrs by broth microdilution method; type: functional; outline: as §4
Aspergillus fumigatus [15] = test: Antifungal activity against Aspergillus fumigatus IFM 46895 infected ICR mouse assessed as delay in mortality of mouse at 1 mg/kg after 6 days; type: functional, organism-based; design: dose 1 mg/kg
Outline: (§5)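 Male ICR mice, 4 weeks old and SPF, were made neutropenic with intraperitoneal cyclophosphamide. The schedule was 200 mg/kg on day −3 (day −4 for Cryptococcus) plus 100 mg/kg on day +1. Infection was by tail-vein injection of 0.2 ml suspension: C. albicans 3.0 × 10^4, C. neoformans 9.1 × 10^4, A. fumigatus conidia 8.4 × 10^4 CFU/mouse. Drugs were given subcutaneously once daily for 7 days from 2 h post-infection; controls received saline. Groups had 8–10 mice.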

Candida albicans [16] = test: Antifungal activity against Candida albicans TIMM 1623 infected ICR mouse after 6 days; type: functional; conditions: TIMM 1623, 144 h; outline: as §5

MIC (Nakaseomyces glabratus [1]): 0.0039 µg/mL (≈ 0.00891 µM) | MIC [2]: 0.002 µg/mL (≈ 0.00457 µM) | MIC (Candida parapsilosis [3]): 0.001 µg/mL (≈ 0.00229 µM) | MIC (Candida tropicalis): 0.0005 µg/mL (≈ 0.00114 µM) | MIC (Cryptococcus neoformans [4]): 0.0078 µg/mL (≈ 0.0178 µM) | MIC (Cryptococcus neoformans [5]): 0.0039 µg/mL (≈ 0.00891 µM) | MIC (Aspergillus fumigatus [6]): 0.125 µg/mL (≈ 0.286 µM) | MIC (Aspergillus niger): 0.0625 µg/mL (≈ 0.143 µM) | MIC (Aspergillus terreus): 0.125 µg/mL (≈ 0.286 µM) | MIC (Scedosporium boydii): 4 µg/mL (≈ 9.14 µM) | MIC (Rhizopus arrhizus): > 64 µg/mL | MIC (Lichtheimia corymbifera): 0.5 µg/mL (≈ 1.14 µM) | MIC (Trichophyton rubrum): 2 µg/mL (≈ 4.57 µM) | MIC (Candida albicans [7]): 0.001 µg/mL (≈ 0.00229 µM) | MIC (Candida albicans [8]): 0.001 µg/mL (≈ 0.00229 µM) | MIC (Candida albicans [9]): 0.001 µg/mL (≈ 0.00229 µM) | MIC (Candida albicans [10]): 0.001 µg/mL (≈ 0.00229 µM) | MIC (Candida albicans [11]): 0.001 µg/mL (≈ 0.00229 µM) | MIC (Nakaseomyces glabratus [12]): 0.0039 µg/mL (≈ 0.00891 µM) | MIC50 (Nakaseomyces glabratus [12]): 0.0039 µg/mL (≈ 0.00891 µM) | MIC90 (Nakaseomyces glabratus [12]): 0.0078 µg/mL (≈ 0.0178 µM) | MIC50 (Candida parapsilosis [13]): 0.0005 µg/mL (≈ 0.00114 µM) | MIC90 (Candida parapsilosis [13]): 0.0005 µg/mL (≈ 0.00114 µM) | MIC50 (Cryptococcus neoformans [14]): 0.0156 µg/mL (≈ 0.0356 µM) | MIC90 (Cryptococcus neoformans [14]): 0.0313 µg/mL (≈ 0.0715 µM)
Compound: N=C(N)c1ccc(OCCCC2CCN(CCCOc3ccc(C(=N)N)cc3)CC2)cc1
MFC (Nakaseomyces glabratus [1]): > 64 µg/mL | MFC [2]: 0.0078 µg/mL (≈ 0.0178 µM) | MFC (Candida parapsilosis [3]): > 64 µg/mL | MFC (Candida tropicalis): 4 µg/mL (≈ 9.14 µM) | MFC (Cryptococcus neoformans [4]): 0.0313 µg/mL (≈ 0.0715 µM) | MFC (Cryptococcus neoformans [5]): 0.0156 µg/mL (≈ 0.0356 µM) | MFC (Aspergillus fumigatus [6]): > 64 µg/mL | MFC (Aspergillus niger): 0.0625 µg/mL (≈ 0.143 µM) | MFC (Aspergillus terreus): 4 µg/mL (≈ 9.14 µM) | MFC (Scedosporium boydii): > 64 µg/mL | MFC (Rhizopus arrhizus): > 64 µg/mL | MFC (Lichtheimia corymbifera): > 64 µg/mL | MFC (Trichophyton rubrum): > 64 µg/mL | Activity (Aspergillus fumigatus [15]): Active | ED50 (Candida albicans [16]): 7.55 µg/kg
